Measured values: ChEMBL document CHEMBL4038317, “Discovery of a Benzamide Derivative That Protects Pancreatic β-Cells against Endoplasmic Reticulum Stress” (J Med Chem, 2017)
The source made the active and inactive calls. The rule behind the calls is not given here.

Experiments:
[1] = test system: Mus musculus; assay: Toxicity in STZ-induced diabetic C57BL/6 mouse model assessed as effect on alpha-cells at 5 mg/kg, ip administrated qd with streptozotocin for 5 days followed by compound administration alone for 2 more weeks by DAPI-staining based confocal microscopic analysis; assay type: organism-based; settings: in vivo, 120 h
Procedure, shortened: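 At the end of treatment in the STZ mouse model, pancreases were formalin-fixed, paraffin-embedded and serially sectioned at 100 μm intervals. Six sections were stained for insulin and glucagon with DAPI counterstain and imaged by confocal microscopy. Insulin-positive cells demarcated islets; total islet area per section and cells per islet were quantified.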

[2] = test system: INS1; assay: Cytoprotective activity in rat INS-1 cells assessed as protection against tunicamycin-induced ER stress-mediated reduction in cell viability after 3 days by CellTiter-Glo assay; settings: INS1, 72 h
[3] = test system: Mus musculus; assay: Antidiabetic activity in STZ-induced diabetic C57BL/6 mouse model assessed as blood glucose level at 5 mg/kg, ip administrated qd with streptozotocin for 5 days followed by compound administration alone for 2 more weeks measured on every third day during 5 hr fasting (reference value: 422 mg/dL); assay type: functional
[4] = target: T1, Cyclic AMP-dependent transcription factor ATF-6 alpha (Rattus norvegicus) (UniProt G3V909); assay: Inhibition of tunicamycin ER stress-induced ATF6 activation in rat INS-1 cells assessed as suppression of increase in […] mRNA levels up to 10 uM after 8 hrs by qRT-PCR analysis; assay type: cell-based
T1 sequence (whole entry): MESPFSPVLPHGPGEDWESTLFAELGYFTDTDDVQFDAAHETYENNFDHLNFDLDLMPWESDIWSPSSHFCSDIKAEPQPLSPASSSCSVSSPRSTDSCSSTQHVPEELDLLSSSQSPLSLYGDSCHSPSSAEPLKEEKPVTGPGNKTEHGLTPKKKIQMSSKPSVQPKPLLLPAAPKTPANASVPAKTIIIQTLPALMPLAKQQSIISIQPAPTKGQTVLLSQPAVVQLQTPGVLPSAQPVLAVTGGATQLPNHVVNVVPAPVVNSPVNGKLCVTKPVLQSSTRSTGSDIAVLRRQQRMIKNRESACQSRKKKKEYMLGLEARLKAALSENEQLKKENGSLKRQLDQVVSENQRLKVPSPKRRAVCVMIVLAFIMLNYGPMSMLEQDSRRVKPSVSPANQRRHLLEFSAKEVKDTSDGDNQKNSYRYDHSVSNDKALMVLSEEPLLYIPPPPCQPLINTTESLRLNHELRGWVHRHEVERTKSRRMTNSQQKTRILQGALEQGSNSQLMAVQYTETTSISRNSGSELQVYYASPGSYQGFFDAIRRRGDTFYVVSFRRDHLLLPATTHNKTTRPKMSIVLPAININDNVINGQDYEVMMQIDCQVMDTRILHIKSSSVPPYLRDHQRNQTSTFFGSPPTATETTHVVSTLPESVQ
Procedure, shortened: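 INS-1 cells, 4×10^5 per well, were exposed to tunicamycin 0.1 μg/mL with compound or DMSO for 8 h. qRT-PCR for ATF4, CHOP, Bip, GRP94, or spliced XBP1 using splicing-specific primers. Values were normalized to cyclophilin A by ΔΔCt and given as fold over untreated control. Triplicate wells, 3 independent experiments.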

[5] = target: T2, Eukaryotic translation initiation factor 2-alpha kinase 3 (Rattus norvegicus) (UniProt Q9Z1Z1); assay: Inhibition of tunicamycin ER stress-induced PERK activation in rat INS-1 cells assessed as suppression of tunicamycin-induced increase in CHOP protein levels up to 10 uM after 8 hrs by Western blot analysis; assay type: cell-based
T2 sequence (whole entry): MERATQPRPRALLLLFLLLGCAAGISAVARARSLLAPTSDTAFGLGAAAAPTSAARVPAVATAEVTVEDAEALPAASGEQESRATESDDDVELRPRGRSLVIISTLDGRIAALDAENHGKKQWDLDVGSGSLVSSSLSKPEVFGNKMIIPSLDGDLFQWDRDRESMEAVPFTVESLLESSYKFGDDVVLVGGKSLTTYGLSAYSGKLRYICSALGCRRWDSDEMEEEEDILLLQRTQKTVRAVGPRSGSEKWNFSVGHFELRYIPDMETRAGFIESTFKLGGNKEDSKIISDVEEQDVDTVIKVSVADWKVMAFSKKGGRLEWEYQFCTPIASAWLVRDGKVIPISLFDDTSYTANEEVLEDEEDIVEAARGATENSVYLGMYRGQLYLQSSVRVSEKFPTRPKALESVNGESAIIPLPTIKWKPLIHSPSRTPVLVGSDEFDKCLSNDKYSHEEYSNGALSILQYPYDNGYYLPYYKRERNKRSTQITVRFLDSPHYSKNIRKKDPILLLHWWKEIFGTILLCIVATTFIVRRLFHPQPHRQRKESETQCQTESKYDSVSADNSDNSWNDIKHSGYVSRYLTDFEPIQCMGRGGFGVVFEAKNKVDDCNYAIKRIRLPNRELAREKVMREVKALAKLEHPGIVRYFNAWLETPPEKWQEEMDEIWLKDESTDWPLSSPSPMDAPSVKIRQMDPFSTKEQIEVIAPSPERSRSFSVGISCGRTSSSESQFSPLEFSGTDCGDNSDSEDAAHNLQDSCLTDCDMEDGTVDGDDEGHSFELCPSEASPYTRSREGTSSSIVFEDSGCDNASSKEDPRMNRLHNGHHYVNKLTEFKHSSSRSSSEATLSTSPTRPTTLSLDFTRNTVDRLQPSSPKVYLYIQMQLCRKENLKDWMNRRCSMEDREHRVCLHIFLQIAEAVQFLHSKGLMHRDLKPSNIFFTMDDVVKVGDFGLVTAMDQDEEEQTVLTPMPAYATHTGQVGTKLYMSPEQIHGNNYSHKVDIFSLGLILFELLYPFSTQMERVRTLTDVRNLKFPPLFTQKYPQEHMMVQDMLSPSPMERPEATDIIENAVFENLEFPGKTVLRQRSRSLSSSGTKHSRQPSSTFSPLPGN
Procedure, shortened: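 INS-1 cells were exposed to tunicamycin 0.1 μg/mL with compound or DMSO for 8 h. Lysates were immunoblotted for ATF4 and CHOP (1:1000). Bands were quantified by densitometry and normalized to α-tubulin; 3 independent experiments.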

[6] = test system: INS1; assay: Protection against tunicamycin ER stress-induced suppression of INS2 mRNA expression in rat INS-1 cells up to 1 uM after 24 hrs by qRT-PCR analysis; assay type: functional, cell-based
Procedure, shortened: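 INS-1 cells were exposed to tunicamycin 0.1 μg/mL with compound or DMSO for 24 h. INS1, INS2, PDX1 and MafA mRNA were measured by qRT-PCR and normalized to cyclophilin A by the comparative Ct method. Triplicate wells, 3 independent experiments.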

[7] = test system: Beta-TC6; assay: Cytotoxicity against mouse BetaTC6 cells assessed as reduction in cell viability up to 40 uM after 3 days by CellTiter-Glo assay; assay type: cell-based; settings: beta-tc6, 72 h
[8] = test system: INS1; assay: Cytotoxicity against rat INS-1 cells assessed as reduction in cell viability up to 10 uM after 3 days by CellTiter-Glo assay; assay type: cell-based; settings: ins1, 72 h
Procedure, shortened: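 INS-1 cells, 3×10^3 per well, were given compound or DMSO alone (no tunicamycin) for 72 h. Intracellular ATP was read by luminescence and expressed as fold of untreated cells. Triplicate wells, three independent experiments.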

O=C(NCc1ccc(C(F)(F)F)cc1)c1cccc(CN2CCCCC2)c1
Activity [1]: Non-Toxic | EC50 [2]: 30 nM | Activity [3]: 314 mg/dL | inhibition [4]: Active | inhibition [5]: Active | Activity [6]: Active | Activity [7]: Non-Toxic | Activity [8]: Non-Toxic
